# RGS4 block – RGS4 inhibitors, primary screen, cell-based, HEK293 M3R inducible RGS4, calcium flux | Regulator of G-protein signaling 4 (Homo sapiens), P49798 | Fluo-4 calcium flux; hits give high values; triggered by carbachol at its EC20 | B-score at 10 µM | hit rate 0.45% among 310,000 | AID 463165, 2010;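 active = B-score, a plate-corrected calcium signal, over three deviations above library mean, with baseline fluorescence within five deviations of library mean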;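 note: RGS4 expression induced by doxycycline in cells with stable M3 receptor; B-score is computed from the integrated fluorescence ratio over baseline after carbachol; higher B-score means a larger calcium signal and so more RGS4 inhibition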
# Target sequence (P49798 whole entry, looked up): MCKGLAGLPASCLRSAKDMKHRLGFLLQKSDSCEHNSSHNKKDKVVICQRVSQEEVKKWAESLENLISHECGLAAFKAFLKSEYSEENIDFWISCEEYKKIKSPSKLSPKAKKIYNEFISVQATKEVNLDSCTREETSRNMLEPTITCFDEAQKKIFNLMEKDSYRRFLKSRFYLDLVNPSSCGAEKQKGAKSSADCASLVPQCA
# Kir21 block – inhibitors of mouse Kir2.1 inward-rectifier potassium channel. hit rate 0.85% among 310,000. B-score at 10 µM. Inward rectifier potassium channel 2 (Mus musculus), P35561. HEK293-Kir2.1, FluxOR thallium flux fluorescence; hits give low values;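 active = fluorescence ratio B-score at or below minus 3 SD of library scores, with starting-brightness B-score within 2 SD, cut at about -4.2 in these data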;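 note: channel flux triggered by added potassium and thallium sulfate stimulus; B-score of peak minus minimum fluorescence over baseline after thallium stimulus; more negative B-score means stronger Kir2.1 block with less thallium influx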
# MrgX1 allo act – positive allosteric modulators of MrgX1, primary screen, HEK293 cells, Fluo-4 calcium flux. FDSS; hits give high values. Mas-related G-protein coupled receptor member X1 (Homo sapiens), Q96LB2. hit rate 0.63% among 310,000. B-score at 10 µM;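 active = plate-corrected calcium response at least 3 library SD above typical, normal starting fluorescence, not activating the receptor alone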;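 note: compound read alongside a low EC10 to EC30 dose of BAM8-22 agonist; peak minus trough fluorescence over baseline measured at the second addition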
# Target sequence (Q96LB2 whole entry, looked up): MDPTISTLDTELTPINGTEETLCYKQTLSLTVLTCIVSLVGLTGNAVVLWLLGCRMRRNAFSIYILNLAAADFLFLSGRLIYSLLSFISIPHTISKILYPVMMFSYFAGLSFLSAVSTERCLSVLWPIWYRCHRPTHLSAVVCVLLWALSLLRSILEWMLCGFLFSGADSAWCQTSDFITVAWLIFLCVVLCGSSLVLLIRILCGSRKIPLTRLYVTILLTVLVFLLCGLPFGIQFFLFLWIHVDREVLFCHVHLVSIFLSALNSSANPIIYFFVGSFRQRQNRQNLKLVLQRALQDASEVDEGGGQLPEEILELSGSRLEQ
# MrgX1 antagonist – antagonists of human MrgX1 receptor, primary screen, HEK293 cells, Fluo-4 calcium flux; Mas-related G-protein coupled receptor member X1 (Homo sapiens), Q96LB2; BAM8-22 antagonism; hits give low values; B-score at 10 µM; hit rate 1.3% among 310,000; AID 588676, 2011;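 active = calcium-response B-score plate-corrected more than 3 library SD below zero, starting fluorescence within 5 deviations, no agonist response on first addition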;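 note: peak minus trough fluorescence over baseline after final BAM8-22 challenge near maximal dose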
# MrgX1 agonist – agonists of human MrgX1 receptor, primary screen, HEK293 cells, Fluo-4 calcium flux | Fluo-4 calcium fluorescence, agonist mode; hits give high values | AID 588627, 2011 | hit rate 0.44% among 310,000 | B-score at 10 µM;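 active = calcium response B-score plate-corrected fluorescence ratio at least 3 library SD, with starting fluorescence B-score inside 5 SD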
#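 Assay system: MrgX1-expressing HEK293 cells / Amount: fifteen thousand cells per well / Doses: test compound in the initial addition of three / Timing: cells plated overnight, dye loaded 0.5 h 37 °C, 0.5 h room temperature / Technique: kinetic calcium dye fluorescence, Fluo-4 NW / Control set: positive and negative controls per plate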
# RGS4 pot – RGS4 potentiators or activators, primary screen, cell-based, HEK293 M3R inducible RGS4, calcium flux; carbachol calcium flux Fluo4; hits give low values; hit rate 0.92% among 310,000; B-score at 10 µM;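 active = B-score of the integrated calcium signal more than 4 SD below the library mean, with starting fluorescence not abnormally high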;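 note: negative B-score means reduced calcium response which marks RGS4 activation or potentiation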
#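 test system = HEK293 cells with stable M3R and inducible RGS4 | schedule = recording 10 s baseline at 1 Hz, 100 s post-agonist | technique = Fluo4-AM (2 µM) calcium-flux fluorescence, kinetic read | measure = Agonist-evoked peak-minus-minimum fluorescence over baseline, integrated ratio, B score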
# hERG inh – hERG channel inhibition, counter-screen for Kir2.1 inhibitor project, cell-based, thallium flux; hERG-expressing cells; inhibition, % at 10 µM; shares compounds with Kir21 block; hit rate 20% among 320;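 note: host cells are CHO cells stably expressing hERG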
# KCNK9 inh – KCNK9 channel inhibition, selectivity assay for Kir2.1 inhibitor project, cell-based; shares compounds with Kir21 block; KCNK9-expressing cells, ion flux inhibition; inhibition, % at 10 µM; hit rate 5% among 320
# Kir21 ephys inh – mouse Kir2.1 channel blockers, Kir2.1 inhibitor project, cell-based, secondary, automated electrophysiology; inhibition, % at 25 µM; shares compounds with Kir21 block; hit rate 71% among 320; Kir2.1 cells, automated patch-clamp current inhibition
# RGS4 act valid – reduced carbachol calcium response, RGS4-induced M3R cells, confirmation, RGS4 activator project, cell-based, HEK293 M3R/RGS4 inducible, calcium flux, duplicate. shares compounds with RGS4 pot. carbachol calcium flux Fluo4. inhibition, % at 10 µM. hit rate 89% among 1,100;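 active = inhibition above 3 SD of the buffer control wells, cut at about 41% in these data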;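 note: signal is the integrated peak-minus-minimum Fluo4 fluorescence over baseline ratio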
# M3R Ca counter – RGS4 activator counter-screen hit in non-induced cells; shares compounds with RGS4 pot; HEK293 M3R non-induced RGS4, Fluo4 calcium flux; after carbachol challenge at its EC90; inhibition, % at 10 µM; hit rate 82% among 1,100; AID 602283;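 active = inhibition exceeding 3 SD of buffer-only control wells, cut at about 26% in these data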;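 note: percent drop in integrated peak-minus-baseline over baseline Fluo4 ratio after carbachol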
# MrgX1 ant reconf – MrgX1 receptor antagonists, duplicate retest, confirmation, HEK293 cells, Fluo-4 calcium flux. shares compounds with MrgX1 antagonist. BAM8-22 calcium flux; hits give low values. hit rate 19% among 2,300. remaining BAM8-22 calcium response % of control (hits give low values), % at 10 µM;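 active = remaining agonist calcium response no higher than 100% minus 3 SD of agonist-only control wells, with starting fluorescence near control levels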;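 note: agonist BAM8-22 given at a near maximal EC90 to ECmax level; peak minus minimum fluorescence divided by baseline after agonist addition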
# HEK293 Ca flux – nonspecific calcium signal in parental HEK293, confirmation, counter-screen for MrgX1 antagonist project, parental HEK293 cells, Fluo-4 calcium flux; shares compounds with MrgX1 antagonist; Fluo-4 calcium fluorescence, FDSS; fluorescence ratio F(max-min)/F0 at 10 µM; hit rate 2% among 4,000; AID 624111, 2012;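 active = duplicate-averaged calcium fluorescence ratio at least three times the standard deviation of buffer wells, a nonspecific response in parental cells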
# HEK293 Ca counter – calcium response in parental HEK293 cells, primary screen, counter-screen for MrgX1 allosteric activator project, cell-based, Fluo-4 calcium flux, duplicate; shares compounds with MrgX1 antagonist; Fluo-4 fluorescence ratio; hits give high values; fluorescence ratio F(max-min)/F0 at 10 µM; hit rate 0.4% among 4,000;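 active = calcium fluorescence ratio, averaged over duplicates, at least 3 SD of the buffer-well ratio, meaning a nonspecific response in receptor-free cells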;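 note: untransfected parental HEK293 lacking MrgX1 used as counterscreen for MrgX1 allosteric activators; fluorescence change taken during the second addition on a kinetic imager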
# HEK293 Ca cntr2 – calcium response in parental HEK293 cells, primary screen, counter-screen for MrgX1 agonist project, cell-based, Fluo-4 calcium flux, duplicate, agonist mode; shares compounds with MrgX1 antagonist; Fluo-4 calcium fluorescence (FDSS); hits give high values; fluorescence ratio F(max-min)/F0 at 10 µM; hit rate 8.7% among 4,000; AID 624115, 2012;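 active = calcium fluorescence ratio at least three times the spread of buffer wells, meaning a non-specific response in parental cells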
# The depositor's hits bear a star; i = inactive; u = inconclusive; x = no result shown. Hits are enriched below; roughly 4.1% of the tested compounds scored in any of these assays. Unless noted, the rule behind the calls is not given here.
SMILES,RGS4 block,Kir21 block,MrgX1 allo act,MrgX1 antagonist,MrgX1 agonist,RGS4 pot,RGS4 act valid,M3R Ca counter,others
CN1CCC(N(C)C(=O)/C=C/c2cn(-c3ccccc3)nc2-c2cccs2)CC1,i,-2.3,i,i,i,i,x,x,
Cc1ccc(CN2CCC(c3cc(-c4cccs4)n[nH]3)CC2)cc1,i,-13*,i,i,i,-17*,91*,68*,hERG inh=72%*;KCNK9 inh=i;Kir21 ephys inh=37%*
CCCCn1c(N)c(N(CCOC)C(=O)COC(=O)CCOc2ccccc2)c(=O)[nH]c1=O,i,0.06,i,i,i,i,x,x,hERG inh=i;KCNK9 inh=i;Kir21 ephys inh=u
CCOc1ccc(CN(C)c2nc(-c3cccnc3)nc3ccccc23)cc1OC,i,-0.26,i,i,i,-9.2*,76*,43*,
CC(=O)Nc1cccc(NC(=O)c2cccc(S(=O)(=O)N3CCN(Cc4ccccc4)CC3)c2)c1,i,0.07,i,i,i,i,x,x,
CC(=O)N(C)c1ccc(NC(=O)Nc2ccc(Cl)cc2)cc1,i,1.2,i,i,i,-8.3*,93*,68*,
CCCCOc1ccc(S(=O)(=O)n2c(C)nc3ccccc32)cc1,i,-0.07,i,i,i,-8.3*,93*,96*,
Cc1ccc2[nH]c(=O)c(CN(Cc3cccs3)Cc3nnnn3CC3CCCO3)cc2c1 (stereo unspecified),i,2.2,i,i,i,i,x,x,
CN(C)CC#CCOC(c1ccccc1)c1ccccc1,i,-6.3*,i,i,i,-8.9*,92*,72*,hERG inh=i;KCNK9 inh=i;Kir21 ephys inh=45%*
Cc1ccc(C2N(c3ccccc3)C(=S)N3CCCN23)cc1 (stereo unspecified),i,-2.5,i,i,i,-11*,94*,91*,
Oc1ccc(Nc2nc(N3CCCC3)c3ccccc3n2)cc1,i,-7.5*,i,i,i,-8.2*,91*,65*,hERG inh=64%*;KCNK9 inh=i;Kir21 ephys inh=i
CC(=O)c1ccc(OCCCC(=O)NC2CCC(C)CC2)cc1 (stereo unspecified),i,-1.4,i,i,i,i,x,x,
COCCCn1c(SCC(=O)Nc2cccc(C)n2)nnc1-c1ccco1,i,-0.4,i,i,i,i,x,x,
Cc1cc(NC(=O)Cc2c(F)cccc2Cl)no1,i,-1.1,i,i,i,i,x,x,
Cc1ccc(-c2nc3ccccn3c2NCc2ccc3c(c2)OCO3)cc1,i,-7.1*,i,i,i,-9.5*,89*,71*,hERG inh=63%*;KCNK9 inh=56%*;Kir21 ephys inh=i
C=CCn1c(SCc2cccc(C#N)c2)nnc1-c1ccccc1O,i,-5.9*,i,-4.6*,i,i,x,x,hERG inh=i;KCNK9 inh=i;Kir21 ephys inh=24%*;MrgX1 ant reconf=i;HEK293 Ca flux=i;HEK293 Ca counter=i;HEK293 Ca cntr2=i
CCN(CC)CCCNC(=O)c1cc2c(Cl)nc3ccccc3c2s1,i,-0.89,i,i,i,-7.7*,68*,84*,
CN(C)C(C)(C)C#CCC(c1ccccc1)c1ccccc1,i,-5*,i,i,i,-8.2*,90*,59*,
Cc1cc(C)nc(/N=C(\N)Nc2ccc(S(=O)(=O)O)cc2)n1,i,-0.32,x,x,x,i,x,x,
CCC(C(=O)N1CCN(c2ccccn2)CC1)n1nc(C)n2c(cc3occc32)c1=O (stereo unspecified),i,2.1,i,i,i,i,x,x,
N#Cc1ccc(-c2ccc(F)cc2)nc1Sc1ccc(F)cc1,i,0.48,i,i,i,i,x,x,
COCCCNc1oc(COc2ccc(Cl)cc2Cl)nc1C#N,i,-0.04,i,i,i,i,x,x,
O=C(N/N=C/c1ccccn1)c1cc(-c2ccc(Cl)cc2)nc2ccccc12,i,-0.24,i,i,i,i,x,x,

# Assay outcomes deposited in PubChem by Johns Hopkins Ion Channel Center.
